# Screening data: PubChem, several laboratories
# WT yeast gro inh: growth inhibition of WT yeast, mitochondrial fusion screen | AID 1362 | 2.1% of 190,000 active | mitochondrial fusion phenotypic screen, WT strain | inhibition, % at 10 µM; in the data active = inhibition above about 58%; tested in S. cerevisiae
# Rad51 HR inh: blocks human Rad51 in homologous recombination; Q06609; hRad51 DNA strand exchange, fluorescence dequenching; inhibition, % at 10 µM; 0.085% of 200,000 active; AID 1385;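 active = inhibition above 40% at the single screening dose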
#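 Test system – preformed human Rad51 ssDNA filaments · Reagent – Donor/quencher-labelled 47-bp dsDNA substrate · Incubation – 37 °C 15-min filament assembly, 30-min compound preincubation, 15-min exchange · Signal – FRET fluorescence dequenching, excitation 485 nm, emission 520 nm · Read-out – percent inhibition from fluorescence, normalised to plate control and blank means · Benchmarks – plate control and blank wells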
# PMI act hi M6P: increases human PMI activity with near-saturating mannose 6-phosphate; P34949; coupled PMI enzyme assay, resazurin fluorescence, 20 min; hits give high values; 1 = untreated enzyme, 0 = substrate-free blank; activation factor at 20 µM; 0.34% of 190,000 active;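 active = activation factor of 2 or more at 20 µM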
# Target sequence (P34949 whole entry, looked up): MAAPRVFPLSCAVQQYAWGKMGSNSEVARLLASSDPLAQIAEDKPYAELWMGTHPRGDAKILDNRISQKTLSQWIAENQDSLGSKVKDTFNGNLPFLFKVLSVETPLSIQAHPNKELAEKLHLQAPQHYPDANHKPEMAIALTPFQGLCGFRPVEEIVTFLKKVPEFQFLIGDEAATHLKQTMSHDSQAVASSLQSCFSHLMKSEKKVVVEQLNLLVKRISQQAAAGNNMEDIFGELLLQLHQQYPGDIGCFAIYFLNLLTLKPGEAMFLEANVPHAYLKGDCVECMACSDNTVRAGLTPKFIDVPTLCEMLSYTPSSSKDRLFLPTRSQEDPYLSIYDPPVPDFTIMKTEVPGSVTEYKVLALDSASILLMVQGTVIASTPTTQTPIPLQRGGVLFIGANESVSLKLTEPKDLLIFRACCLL
#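 Test system: human phosphomannose isomerase with PGI, G6PDH, diaphorase coupling enzymes; amount: 15 ng/mL PMI; incubation: enzyme reaction with compound 20 min at room temperature; technique: resorufin fluorescence (Ex 544/Em 590 nm) from resazurin via diaphorase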
# PMI activator: activators of human phosphomannose isomerase | P34949 | purified human PMI, coupled resazurin fluorescence, 20 min; hits give high values; 1 = vehicle control, 0 substrate-free wells | activation factor at 20 µM | 0.005% of 190,000 active | AID 1214;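 active = activation factor of 2 or more at 20 µM, relative to plate controls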
# m-calpain inh: calpain II (pig) inhibition. purified calpain II, fluorogenic peptide substrate, 30 min. inhibition, % at 16 µM. 0.37% of 220,000 active. AID 1236;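 active = inhibition above about 50%, limit read from the data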
# Lmaj promast: Leishmania major promastigote growth inhibition; Leishmania major promastigotes, resazurin fluorescence viability; inhibition, % at 10 µM; 9% of 200,000 active; AID 1063; in the data active = inhibition above about 50%;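 also: promastigotes grown with compound for 44 hours at 28 °C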
# A number is an active result; i = inactive; nt = not tested or not shown. Hits are enriched below; roughly 9.8% of the tested compounds scored in any of these assays.
SMILES,WT yeast gro inh,Rad51 HR inh,PMI act hi M6P,PMI activator,m-calpain inh,Lmaj promast
CCOc1ccc(NCc2nnc(SCC(=O)Nc3nc(-c4ccccc4)cs3)n2-c2ccccc2)cc1,i,i,i,i,i,94.8
Cc1ccc(C(C(=O)NC2CCCCC2)N(Cc2ccco2)C(=O)Cc2c[nH]c3ccccc23)o1 (centres undefined),71,i,i,i,i,i
CCn1c(=NC(=O)c2ccc(S(=O)(=O)N3CCOCC3)cc2)sc2cccc(OC)c21,i,i,i,i,i,99.8
OC(CNCc1ccc(Cl)cc1)(c1ccccc1)c1ccc(F)cc1 (centres undefined),71.3,i,i,i,i,i
CC1CC(C)(C)NC(=S)N1CCCC(=O)Nc1ccc2c(c1)OCCO2 (centres undefined),i,i,i,i,i,i
CCOC(=O)C1(Cc2cccc(OC)c2)CCN(Cc2cccc3cnccc23)CC1,i,i,i,i,i,91
COC(=O)C(NC(C)=O)(Nc1ccc(C)cn1)C(F)(F)F (centres undefined),nt,i,nt,nt,i,nt
O=C(NC1=NCCS1)c1cc(-c2cccc(Br)c2)nc2ccccc12,80.1,i,i,i,i,i
Cc1ccc(S(=O)(=O)N2CCCCC2)cc1NC(=O)Cn1c(=O)cnc2ccccc21,i,i,i,i,i,i
COc1ccc(CN(Cc2ccc(C(=O)O)cc2)C(=S)Nc2ccc(C)cc2)cc1OC,i,i,i,i,i,i
O=c1c(Cl)c(Cl)cnn1Cc1ccc(F)cc1,i,i,i,i,i,73
CCCNC(=O)Cn1c(=O)/c(=C\c2ccc(-c3ccc([N+](=O)[O-])cc3)o2)s/c1=C\C(=O)C(C)(C)C,i,i,i,i,i,73
Cc1ccc(CC(=O)O/N=C(\N)c2cccc([N+](=O)[O-])c2)cc1,i,i,i,i,i,80
CCOC(=O)c1nc(NCc2ccccc2)c2ccccc2n1,i,i,i,i,i,52
COCC(C)NC(=O)Cc1ccc(F)cc1 (centres undefined),i,i,i,i,i,i
CCOC(=O)c1sc(NC(=O)Nc2ccccc2Cl)cc1C,i,i,i,i,i,80
Cc1ccc2c(c1)c1c(n2CC(O)Cn2c(C)nc3ccccc32)C(=O)CCC1 (centres undefined),i,i,i,i,i,i
CCn1cc(Cl)c(C(=O)N2N=C(c3ccc4ccccc4c3)CC2c2ccccc2O)n1 (centres undefined),i,i,i,i,i,73
CCn1ncc(CN2CCN(Cc3cccc(OC)c3)C(CCO)C2)c1C (centres undefined),i,i,i,i,i,i
Cc1ccc(CNc2ccc3c(c2)OCO3)cc1,i,i,i,i,i,100
CC(C)(C)[C@@H]1C=C(C(=O)Nc2ccccc2)O[C@H](OCc2ccc(CO)cc2)C1,i,i,i,i,i,99
Cn1ccnc1SCC(=O)c1ccc([N+](=O)[O-])cc1,i,i,i,i,i,i
COc1cccc(/C=N/NC(N)=S)c1OCc1ccccc1Cl,i,i,i,i,i,i
CC(C)Cn1c(N)c(C(=O)COC(=O)c2cc(F)cc(F)c2)c(=O)n(C)c1=O,i,i,i,i,i,i
CC1CCN(CC(O)COC2CCC(C(C)(C)C)CC2)CC1 (centres undefined),i,i,i,i,i,92
SMILES,WT yeast gro inh,Rad51 HR inh,PMI act hi M6P,PMI activator,m-calpain inh,Lmaj promast
CCC1Oc2ccc(C)cc2N(CC(=O)N(Cc2ccc(C)o2)C2CC(C)(C)NC(C)(C)C2)C1=O (centres undefined),i,i,i,i,i,i
CN(C)CCCn1c(SCC(=O)N2c3ccccc3Sc3ccccc32)nc2ccccc2c1=O,i,i,i,i,i,100.5
COc1ccccc1CCNC(=O)CSc1nnc2ccc(-c3ccncc3)nn12,i,i,i,i,i,i
O=S(=O)(c1ccc(OCC2CO2)cc1)c1ccc(OCC2CO2)cc1 (centres undefined),i,i,i,i,i,i
ClC(Cl)(c1nnnn1-c1ccccc1)c1nnnn1-c1ccccc1,88,i,i,i,i,i
O=C(CSc1nccc(=O)[nH]1)NCc1ccc(Cl)cc1,i,nt,i,i,i,i
CC(C)(C)NS(=O)(=O)c1ccc2nc(NC(=O)Cc3cccs3)sc2c1,i,i,i,i,i,95
C(#Cc1ccccc1)C[N+]1(CC#Cc2ccccc2)CCCCC1,i,i,i,i,i,100
CCOc1ccc2c(c1)OC(c1ccc(OC)cc1)(C(F)(F)F)NC2=O (centres undefined),i,i,i,i,i,99.5
COC(=O)N1CCN(c2ccc(Cl)c(Cl)c2)CC1,i,i,i,i,i,i
CC(C)c1ccc(NC(=S)NC2CCCCCC2)cc1,i,i,i,i,i,i
Cc1cccc(-n2cc(-c3ccccc3)c3c(N4CCOCC4)ncnc32)c1,i,i,i,i,i,i
O=C(c1ccco1)N1CCN(C(=O)c2cc(-c3ccccc3)nc3ccccc23)CC1,i,i,i,i,i,i
CCN1CCN(c2nc(N)c([N+](=O)[O-])c(Nc3cccc(C)c3)n2)CC1,i,i,i,i,i,99.9
COc1ccc2nc(C)cc(SCC(=O)N/N=C/c3c(OC)ccc4ccccc34)c2c1,i,i,i,i,i,71
NC(=O)C1CCN(C(=O)c2cccc(S(=O)(=O)N3CCc4ccccc4C3)c2)CC1,i,i,i,i,i,i
COc1ccc(OCC(O)CNC(=O)c2ccccc2)cc1 (centres undefined),nt,i,nt,nt,i,nt
CC(C)(C)NC(=O)C1CCN(S(=O)(=O)c2cccc(C(F)(F)F)c2)CC1,i,i,i,i,i,i
CCOc1cc(C(=O)N/N=C/C(Br)=C/c2ccccc2)cc(OCC)c1OCC,i,i,i,i,i,58
CC(C)n1c(C(F)(F)F)nc2cc(C(=O)N3CCCCC3)ccc21,nt,i,nt,nt,i,nt
Cc1nn(-c2ccccc2)c(N)c1N=Nc1ccccc1,i,i,i,i,i,i
CC(C)C(c1nnnn1C1CCCCC1)N1CCc2ccccc21 (centres undefined),i,i,i,i,i,i
CC(=O)c1c(C)[nH]c(C(=O)CSc2ncnc3sc(-c4ccccc4)cc23)c1C,i,nt,i,i,i,74.1
COc1ccc(C/C(C)=N/NS(=O)(=O)c2ccc(Br)cc2)cc1,i,nt,i,i,i,i
CC1CN(c2ncnc3c2c(-c2ccccc2)cn3-c2ccc(F)cc2)CC(C)O1 (centres undefined),75,i,i,i,i,i
SMILES,WT yeast gro inh,Rad51 HR inh,PMI act hi M6P,PMI activator,m-calpain inh,Lmaj promast
Cc1cccc(Cn2c(=O)n(Cc3ccco3)c(=O)c3ccccc32)c1,i,i,i,i,55,i
O=C(OCn1ncc(Br)c(Br)c1=O)c1c(F)cccc1F,i,i,i,i,i,100
CCOC(=O)[C@@H]1[C@H]2COc3ccccc3[C@@H]2N2C(=O)N(c3ccc(F)cc3)C(=O)[C@]12C,nt,i,nt,nt,nt,nt
CCOC(=O)C1CCN(Cc2cnc(Oc3ccc(C(C)(C)C)cc3)s2)CC1,i,i,i,i,i,91
c1csc(-c2csc3nc(CN4CCOCC4)nc(NCc4ccc5c(c4)OCO5)c23)c1,64,i,i,i,i,i
O=C1CC(c2ccc(F)cc2)CC2=C1C(c1ccc([N+](=O)[O-])o1)Nc1ccccc1N2 (centres undefined),nt,i,nt,nt,i,nt
